In paper PMC2219267 (The Journal of General Physiology, 1996):

Experiments:
band 3 [1] = biological target: T1, band 3 (Homo sapiens, UniProt P02730); test: 125I iodide influx into red blood cells; format: cell-based
T1 sequence (P02730 1-911): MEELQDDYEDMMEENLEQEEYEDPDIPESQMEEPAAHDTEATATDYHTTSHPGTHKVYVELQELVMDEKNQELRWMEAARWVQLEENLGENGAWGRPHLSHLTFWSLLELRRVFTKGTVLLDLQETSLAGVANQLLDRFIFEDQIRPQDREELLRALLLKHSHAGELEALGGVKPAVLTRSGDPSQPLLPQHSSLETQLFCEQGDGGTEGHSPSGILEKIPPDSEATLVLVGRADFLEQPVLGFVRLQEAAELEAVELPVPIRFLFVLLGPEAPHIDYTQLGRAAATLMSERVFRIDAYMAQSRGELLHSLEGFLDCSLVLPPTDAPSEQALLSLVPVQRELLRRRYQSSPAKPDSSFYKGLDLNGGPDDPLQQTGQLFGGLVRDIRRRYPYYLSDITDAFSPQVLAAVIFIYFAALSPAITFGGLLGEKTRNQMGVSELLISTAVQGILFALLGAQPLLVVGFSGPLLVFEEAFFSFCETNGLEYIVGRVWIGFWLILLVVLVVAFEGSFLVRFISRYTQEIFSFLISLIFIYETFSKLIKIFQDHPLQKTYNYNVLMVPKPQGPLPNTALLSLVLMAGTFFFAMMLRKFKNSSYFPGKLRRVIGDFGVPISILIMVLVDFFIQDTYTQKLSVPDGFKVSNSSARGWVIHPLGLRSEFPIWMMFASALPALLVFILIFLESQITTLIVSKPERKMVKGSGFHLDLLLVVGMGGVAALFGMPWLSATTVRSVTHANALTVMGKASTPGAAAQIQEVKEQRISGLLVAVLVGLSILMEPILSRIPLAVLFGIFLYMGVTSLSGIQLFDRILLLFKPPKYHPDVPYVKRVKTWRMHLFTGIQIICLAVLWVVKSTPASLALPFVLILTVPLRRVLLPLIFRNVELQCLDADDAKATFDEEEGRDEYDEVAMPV
In short: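 Heparinised human blood was washed three times in 150 KH (150 mM KCl, 24 mM sucrose, 20 mM Hepes, pH 7.2 at 0°C), with white cells aspirated, then held at 50% hematocrit. DIDS-treated cells received a 2 mM DIDS stock. Media mixed sucrose, KCl and KI with 5 mM buffer. Above pHo 11, cells were nystatin-loaded to 300 mM Cl-, and CAPS-buffered media were used.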

band 3 [2] = biological target: T1, band 3; details: cited from earlier work

[I-].[K+] [iodide, potassium iodide]
I- influx as % of Cl- efflux (band 3 [1]; no citrate, [Clo] 0.28 mM, [Io] 2.2 mM, 0°C): less than 6% | half-saturation concentration for Io activation of I- influx (band 3 [1]; pH 10.6, 1.65 mM [Clo]): 26.4 ± 1.8 mM | I- influx as % of Cl- efflux (band 3 [1]; pH 11.5, 53 mM [Io], 16.5 mM [Clo]): 16% | I- influx as % of Cl- efflux (band 3 [1]; pHo 10.6, 1.65 mM [Clo], up to 15 mM [Io]): less than 10% | transport rate relative to Cl- (band 3 [2]; 0°C, pH 7.4, ref Dalmark and Wieth, 1972): 260 times slower | 1/R, ratio of dissociation constants alkaline/neutral state (band 3 [2]; ref Bjerrum (1992)): 35.8 | R = K++I/K+I, ratio of I- dissociation constants for neutral and alkaline forms (band 3 [2]; ref Bjerrum (1992)): 0.0279
